From the array DNA melting data of Ke et al. (doi:10.1101/2024.01.08.574731) come the findings set out here.

Data set [1] can be described thus: folding enthalpy; higher = less favourable; fluorescence melt of hairpins on a sequencing array, two-state fit. Conditions: sodium 0.088 M. The essentials:
(§1)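 Bootstrapped two-state fits yielded melting temperature and folding enthalpy for library hairpins. Cy3 fluorescence, with annealed Cy3 and quencher oligos, was imaged on a sequenced MiSeq flow cell in 50 mM Na-HEPES pH 8.0, 25 mM NaCl in 2.5 °C steps up to 60 °C, and normalised to pre-quench Cy3 and to control constructs. Four replicates were combined by inverse variance, and fitted temperatures were raised by 9.35 °C to match UV melts.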

Data set [2] is described as follows: melting temperature; fluorescence melt of hairpins on a sequencing array, two-state fit, raised by 9.35 °C to match UV melts. Conditions: sodium 0.088 M. The essentials:
as §1

In the case of GCTGACCCGAAAGGGAGC (((..(((....)))))), the folding enthalpy in data set [1] is -14.7 kcal/mol. For the same sequence, the Tm in data set [2] came out at 41.8 °C.
On the same counts, the results for GATCGATCCCTCGATC ((((((....)))))) are -44.1 kcal/mol and 52.8 °C.
For CATATGAAAATATG (((((....))))) the same measures were -11.8 kcal/mol and 32.2 °C.
On the same counts, the results for GGGATCGAAAGATATCCC ((((((....)))..))) are -25 kcal/mol and 39.8 °C.
On to GCAAGAGGAAACTCTTAC (.(((((....))))).), for which the folding enthalpy in data set [1] was -14.6 kcal/mol. In data set [2], the Tm is 28 °C.
For GACGTCACGAAAGTGGTC (((..(((....)))))), the folding enthalpy in data set [1] is -15 kcal/mol. Further, the Tm in data set [2] was found to be 35.6 °C.
GATATCGGAAACGATACC (.(((((....))))).): the folding enthalpy in data set [1] is -17.3 kcal/mol. Also, the Tm in data set [2] stood at 33.7 °C.
For GTTGGGGGAAACCCTAAC (((.(((....))).))) the same measures were -26.6 kcal/mol and 45.1 °C.
For GGTACAGGAAACTGTGCC ((.((((....)))).)) the same measures were -31.8 kcal/mol and 52.6 °C.
For GTTAACGGAAACGTCAAC (((.(((....))).))) the same measures were -15.2 kcal/mol and 34.2 °C.
In the case of GAGGACGAAAGTCGGCTC ((((((....)))..))), in data set [1], the folding enthalpy was -16.7 kcal/mol. Besides, the Tm in data set [2] worked out at 45.6 °C.
For GTCAGGAAACTGAC (((((....))))) the same measures were -25.6 kcal/mol and 53.6 °C.
For GCTGGCGAAAGCCAAGC ((((((....))).))) the same measures were -20.2 kcal/mol and 66.5 °C.
On the same counts, the results for GCTCCTGGAAACGGGAGC (((((.(....).))))) are -41.1 kcal/mol and 59.5 °C.
On to GGACACGAAAGTGTATCC ((((((....)))..))), for which the folding enthalpy in data set [1] is -10.9 kcal/mol. For the same sequence, the Tm in data set [2] is 36.1 °C.
For GATCAACCGCTTGATC ((((((....)))))) the same measures were -34.4 kcal/mol and 44.2 °C.
For GGACCGGGAAACCGGCCC ((.((((....)))).)) the same measures were -19.9 kcal/mol and 57.9 °C.
For GCGAGCATTCGC ((((....)))) the same measures were -27.1 kcal/mol and 57.1 °C.
In the case of GACCCGGGAAACCGGACC (..((((....))))..), the folding enthalpy in data set [1] was -10.3 kcal/mol. Besides, the Tm in data set [2] worked out at 30.3 °C.
In the case of GATGGGGGAAACCTCGTC ((.(.((....)).).)), the folding enthalpy in data set [1] was -20 kcal/mol. Besides, the Tm in data set [2] came out at 33.2 °C.
For GATCACCCAAGTGATC ((((((....)))))) the same measures were -46.8 kcal/mol and 55.7 °C.
On the same counts, the results for GGGTTCGAAAGAAACCCC ((((((....)))..))) are -18.5 kcal/mol and 52.5 °C.
For GGCCTGCGAAAGCAAGCC (((.(((....))).))) the same measures were -30.1 kcal/mol and 58.5 °C.
With GCGTGGCGAAAGCATCGC (((..((....))..))), in data set [1], the folding enthalpy was -31.9 kcal/mol. The Tm in data set [2] turned out to be 62.1 °C.
GCTTCCCGAAAGGGGAGC (((.(((....))).))): in data set [1], the folding enthalpy is -46 kcal/mol. Also, the Tm in data set [2] amounted to 65.5 °C.
Consider CGCGAACGGAAACGTGCG (((..(((....)))))), for which the folding enthalpy in data set [1] was -47.6 kcal/mol. In addition, the Tm in data set [2] came to 49.6 °C.
On the same counts, the results for GATCTCAAAAGAGATC ((((((....)))))) are -29.8 kcal/mol and 48.5 °C.
For GCACGCCGAAAGGCTTGC (((.(((....))).))) the same measures were -28.7 kcal/mol and 58.3 °C.
On the same counts, the results for GAGGTGGGAAACTGCCTC ((((..(....)..)))) are -31.5 kcal/mol and 42.7 °C.
As for GGTGTGACGAAAGTCACC (((..(((....)))))), the folding enthalpy in data set [1] is -7.87 kcal/mol. Besides, in data set [2], the Tm turned out to be 43.6 °C.
For GCTATGGCGAAAGCCAGC (((..(((....)))))) the same measures were -11.2 kcal/mol and 42.6 °C.
On the same counts, the results for GATCCAGAATTGGATC ((((((....)))))) are -34.7 kcal/mol and 57.2 °C.
On the same counts, the results for GTTGGATCGAAAGATAAC (((..(((....)))))) are -6.79 kcal/mol and 27.3 °C.
For CGAGCGGAAACGCGGTCG ((((((....)))..))), the folding enthalpy in data set [1] is -14.9 kcal/mol. In addition, the Tm in data set [2] was 52.8 °C.
For GTCCACGGAAACGCAGAC (((..((....))..))) the same measures were -21.3 kcal/mol and 29.1 °C.
For GGACCGCGAAAGCGCTCC (((.(((....))).))) the same measures were -16.2 kcal/mol and 46.8 °C.
For GCACGTGGAAACACGCGC ((.((((....)))).)) the same measures were -38.4 kcal/mol and 57.5 °C.
